Here are results for 16 compounds from paper PMC9043576 (RSC Advances, 2021).

The structures appear in SMILES notation. Entries after “also recorded” stand apart in the source; their conditions may differ.

One data set has as its target DPP-4 (Homo sapiens, UniProt P27487). Briefly: biochemical. Type of data set: biochemical. The note with it: for DPP-4 suppression activity (in words): human recombinant DPP-4; for IC50: Experimental PIC50, pIC50 = −log IC50, QSAR training set.
The test system of data set [1] is high-fat diet-fed/streptozotocin (HFD/STZ) induced T2DM male albino mice. In words: Acute hypoglycemic activity, intraperitoneal glucose tolerance test. The note with it: IPGTT, diabetic mice, mean ±SD; for Blood glucose level (1 h): single dose 10 mg kg^−1, 1 h; for Blood glucose level (2 h): single dose 10 mg kg^−1, 2 h; for Blood glucose level (3 h): single dose 10 mg kg^−1, 3 h; for Blood glucose level (6 h): single dose 10 mg kg^−1, 6 h. Format: in vivo. An outline of the steps:
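Diabetic male albino mice (high-fat diet-fed/streptozotocin-induced T2DM) received a single 10 mg kg−1 dose of test compound; the IPGTT was then run. Blood glucose (mg dl−1) was read at 1, 2, 3 and 6 h. The groups were normal control, untreated STZ-diabetic control and treated animals, with n = 4 per group. Values are mean ±SD.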

Data set [2] concerns normal hTERT-RPE1 cell line. Briefly: Cytotoxicity bioassay. Format: cell-based. The note with it: MTT.
In a further data set the target is DPP-8 (Homo sapiens, UniProt Q6V1X1). In words: In vitro DPP-8 selectivity assay, fluorescence-based. Format: biochemical.
Sequence of DPP-8 (Q6V1X1 whole entry): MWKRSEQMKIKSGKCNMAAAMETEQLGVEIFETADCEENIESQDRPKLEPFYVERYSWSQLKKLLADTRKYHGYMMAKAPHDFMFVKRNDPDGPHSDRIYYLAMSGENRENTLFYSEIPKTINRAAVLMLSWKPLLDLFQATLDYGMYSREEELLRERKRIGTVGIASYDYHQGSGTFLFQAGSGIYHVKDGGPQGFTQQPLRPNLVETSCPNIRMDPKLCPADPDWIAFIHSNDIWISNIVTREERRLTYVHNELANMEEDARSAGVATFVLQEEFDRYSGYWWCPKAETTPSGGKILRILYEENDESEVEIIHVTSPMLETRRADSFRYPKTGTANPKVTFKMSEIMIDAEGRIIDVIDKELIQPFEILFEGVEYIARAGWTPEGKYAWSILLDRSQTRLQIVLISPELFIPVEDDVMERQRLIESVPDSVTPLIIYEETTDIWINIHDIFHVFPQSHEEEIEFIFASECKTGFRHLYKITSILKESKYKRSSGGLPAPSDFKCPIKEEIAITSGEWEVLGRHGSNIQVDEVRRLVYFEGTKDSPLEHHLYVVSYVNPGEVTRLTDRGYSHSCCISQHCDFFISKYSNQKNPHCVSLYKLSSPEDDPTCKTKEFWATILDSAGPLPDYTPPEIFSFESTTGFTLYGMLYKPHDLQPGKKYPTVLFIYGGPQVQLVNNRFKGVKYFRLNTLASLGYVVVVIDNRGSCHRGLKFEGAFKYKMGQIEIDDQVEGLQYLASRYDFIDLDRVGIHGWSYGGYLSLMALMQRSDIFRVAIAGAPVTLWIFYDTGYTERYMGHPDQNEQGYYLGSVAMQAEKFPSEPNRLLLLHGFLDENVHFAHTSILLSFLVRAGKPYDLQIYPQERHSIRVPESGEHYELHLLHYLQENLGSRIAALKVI
Another data set addresses DPP-9 (Homo sapiens, UniProt Q86TI2). Briefly: In vitro DPP-9 selectivity assay, fluorescence-based. Type of data set: biochemical.

Sequence of DPP-4 (P27487 whole entry): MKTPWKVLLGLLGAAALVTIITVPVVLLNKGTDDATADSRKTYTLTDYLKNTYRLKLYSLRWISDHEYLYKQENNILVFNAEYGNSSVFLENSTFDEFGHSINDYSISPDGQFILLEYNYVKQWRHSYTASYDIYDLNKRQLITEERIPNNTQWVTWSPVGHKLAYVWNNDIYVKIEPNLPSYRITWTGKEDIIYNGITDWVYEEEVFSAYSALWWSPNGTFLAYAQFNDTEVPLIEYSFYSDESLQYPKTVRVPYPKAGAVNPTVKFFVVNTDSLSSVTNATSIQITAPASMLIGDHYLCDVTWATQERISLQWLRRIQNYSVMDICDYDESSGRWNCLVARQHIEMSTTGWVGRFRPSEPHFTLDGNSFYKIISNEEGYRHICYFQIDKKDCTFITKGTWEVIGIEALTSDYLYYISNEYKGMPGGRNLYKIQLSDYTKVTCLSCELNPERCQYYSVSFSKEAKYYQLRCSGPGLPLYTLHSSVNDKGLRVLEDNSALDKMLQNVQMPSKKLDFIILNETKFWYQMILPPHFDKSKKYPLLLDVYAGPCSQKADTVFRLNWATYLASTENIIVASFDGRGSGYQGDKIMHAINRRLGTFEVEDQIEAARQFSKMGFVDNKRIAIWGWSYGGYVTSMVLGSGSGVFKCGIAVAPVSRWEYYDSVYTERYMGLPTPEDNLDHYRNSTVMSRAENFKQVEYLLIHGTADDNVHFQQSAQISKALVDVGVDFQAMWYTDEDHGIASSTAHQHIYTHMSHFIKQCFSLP
Sequence of DPP-9 (Q86TI2 whole entry): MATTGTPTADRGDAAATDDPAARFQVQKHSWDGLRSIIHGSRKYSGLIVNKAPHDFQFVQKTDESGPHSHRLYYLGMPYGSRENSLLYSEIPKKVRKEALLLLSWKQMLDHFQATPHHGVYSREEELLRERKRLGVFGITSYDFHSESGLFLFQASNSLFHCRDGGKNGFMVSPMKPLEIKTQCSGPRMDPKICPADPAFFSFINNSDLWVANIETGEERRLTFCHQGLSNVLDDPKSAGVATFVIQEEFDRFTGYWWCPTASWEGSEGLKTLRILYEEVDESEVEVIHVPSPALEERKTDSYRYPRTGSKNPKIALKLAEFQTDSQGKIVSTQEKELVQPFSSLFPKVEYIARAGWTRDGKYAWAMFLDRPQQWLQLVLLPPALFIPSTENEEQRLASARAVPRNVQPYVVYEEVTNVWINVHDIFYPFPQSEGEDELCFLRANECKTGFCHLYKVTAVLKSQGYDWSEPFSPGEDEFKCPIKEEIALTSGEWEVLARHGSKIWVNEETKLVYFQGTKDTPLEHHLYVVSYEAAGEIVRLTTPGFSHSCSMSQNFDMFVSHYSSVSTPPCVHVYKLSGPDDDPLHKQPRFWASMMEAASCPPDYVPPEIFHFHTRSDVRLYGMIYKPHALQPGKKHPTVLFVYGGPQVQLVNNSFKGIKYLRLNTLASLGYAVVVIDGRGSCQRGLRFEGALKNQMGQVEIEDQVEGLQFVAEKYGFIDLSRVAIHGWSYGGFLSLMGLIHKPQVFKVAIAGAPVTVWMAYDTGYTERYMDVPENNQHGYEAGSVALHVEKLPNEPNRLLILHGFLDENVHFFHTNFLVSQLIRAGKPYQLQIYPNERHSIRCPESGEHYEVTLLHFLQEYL

Turning to `Cn1c(=O)c(=O)n(C)c2cc(S(=O)(=O)Nc3nccs3)ccc21` [Compound 6a, 1,4-Dimethyl-2,3-dioxo-N-(thiazol-2-yl)-1,2,3,4-tetrahydroquinoxaline-6-sulfonamide], the “DPP-4 suppression activity (in words)” value at DPP-4 is “inactive; also recorded: completely lost”.

In the case of `CC(=O)c1ccc(NS(=O)(=O)c2ccc3c(c2)n(C)c(=O)c(=O)n3C)cc1` [Compound 6b, N-(4-Acetylphenyl)-1,4-dimethyl-2,3-dioxo-1,2,3,4-tetrahydroquinoxaline-6-sulfonamide], in data set [1], the “Blood glucose level (1 h)” value is 235.64 ± 4.25 mg/dL, the “Blood glucose level (2 h)” value stood at 127.33 ± 7.15 mg/dL, the “Blood glucose level (3 h)” value came out at 95.67 ± 6.21 mg/dL and the “Blood glucose level (6 h)” value was found to be 96.24 ± 4.29 mg/dL.

Regarding `Cn1c(=O)c(=O)n(C)c2cc(S(=O)(=O)Nc3ccc(C(=O)O)cc3)ccc21` [Compound 6c, 4-(1,4-Dimethyl-2,3-dioxo-1,2,3,4-tetrahydroquinoxaline-6-sulfonamido)benzoic acid], in data set [1], the “Blood glucose level (1 h)” value is 220.59 ± 5.12 mg/dL, the “Blood glucose level (2 h)” value was determined as 125.31 ± 3.47 mg/dL, the “Blood glucose level (3 h)” value was determined as 90.68 ± 3.45 mg/dL and the “Blood glucose level (6 h)” value is 90.06 ± 7.25 mg/dL.

`Cn1c(=O)c(=O)n(C)c2cc(S(=O)(=O)Nc3ccc(F)cc3)ccc21` [Compound 6d, N-(4-Fluorophenyl)-1,4-dimethyl-2,3-dioxo-1,2,3,4-tetrahydroquinoxaline-6-sulfonamide]: in data set [1], the “Blood glucose level (1 h)” value was 226.33 ± 6.34 mg/dL, the “Blood glucose level (2 h)” value worked out at 120.08 ± 4.11 mg/dL, the “Blood glucose level (3 h)” value amounted to 99.33 ± 1.29 mg/dL and the “Blood glucose level (6 h)” value was determined as 93.33 ± 6.11 mg/dL.

For the compound `Cn1c(=O)c(=O)n(C)c2cc(S(=O)(=O)Nc3ccc(Br)cc3)ccc21` [Compound 6e, N-(4-Bromophenyl)-1,4-dimethyl-2,3-dioxo-1,2,3,4-tetrahydroquinoxaline-6-sulfonamide], at DPP-4, the IC50 (usually the concentration needed to halve the response being measured) was 0.724 nM. In data set [1], the “Blood glucose level (1 h)” value stood at 222.09 ± 4.85 mg/dL, the “Blood glucose level (2 h)” value was 125.04 ± 3.26 mg/dL, the “Blood glucose level (3 h)” value stood at 95.28 ± 4.55 mg/dL and the “Blood glucose level (6 h)” value turned out to be 92.17 ± 8.45 mg/dL.

Regarding `Cn1c(=O)c(=O)n(C)c2cc(S(=O)(=O)Nc3ccccc3S)ccc21` [Compound 6f, N-(2-Mercaptophenyl)-1,4-dimethyl-2,3-dioxo-1,2,3,4-tetrahydroquinoxaline-6-sulfonamide], in data set [1], the “Blood glucose level (1 h)” value was determined as 218.00 ± 4.26 mg/dL, the “Blood glucose level (2 h)” value was 118.07 ± 8.21 mg/dL, the “Blood glucose level (3 h)” value worked out at 97.09 ± 6.39 mg/dL and the “Blood glucose level (6 h)” value turned out to be 93.25 ± 7.49 mg/dL.

`Cn1c(=O)c(=O)n(C)c2cc(S(=O)(=O)Nc3ccc(S(N)(=O)=O)cc3)ccc21` [Compound 7a, 1,4-Dimethyl-2,3-dioxo-N-(4-sulfamoylphenyl)-1,2,3,4-tetrahydroquinoxaline-6-sulfonamide]: at DPP-4, the “folds more potent DPP-4 inhibitory effect than Linagliptin” value was 1.2–1.6 folds and the IC50 is 0.617 nM. In data set [1], the “Blood glucose level (1 h)” value was 251.29 ± 2.80 mg/dL, the “Blood glucose level (2 h)” value turned out to be 138.16 ± 9.23 mg/dL, the “Blood glucose level (3 h)” value is 122.08 ± 3.31 mg/dL and the “Blood glucose level (6 h)” value stood at 99.25 ± 4.35 mg/dL.

With `CC(=O)NNS(=O)(=O)c1ccc2c(c1)n(C)c(=O)c(=O)n2C` [Compound 9a, N′-Acetyl-1,4-dimethyl-2,3-dioxo-1,2,3,4-tetrahydroquinoxaline-6-sulfonohydrazide], in data set [2], the “Inhibition% of normal hTERT-RPE1 cells” value is 20%. Further, in data set [1], the “Blood glucose level (1 h)” value amounted to 237.40 ± 3.15 mg/dL, the “Blood glucose level (2 h)” value came to 115.11 ± 4.25 mg/dL, the “Blood glucose level (3 h)” value stood at 97.12 ± 8.37 mg/dL and the “Blood glucose level (6 h)” value worked out at 85.23 ± 1.69 mg/dL. The IC50 against DPP-8 is greater than 100000 nM. For the same compound, the “selectivity towards DPP-4 inhibition over DPP-8/9” value at DPP-8 (DPP-4 versus DPP-8/9) is on record as greater than 1000 folds. In addition, the IC50 on DPP-9 was greater than 100000 nM.

In the case of `Cn1c(=O)c(=O)n(C)c2cc(S(=O)(=O)NNC(=O)CCl)ccc21` [Compound 9b, N′-(2-Chloroacetyl)-1,4-dimethyl-2,3-dioxo-1,2,3,4-tetrahydroquinoxaline-6-sulfono hydrazide], in data set [1], the “Blood glucose level (1 h)” value amounted to 223.89 ± 3.85 mg/dL, the “Blood glucose level (2 h)” value is 118.12 ± 5.95 mg/dL, the “Blood glucose level (3 h)” value turned out to be 89.12 ± 4.21 mg/dL and the “Blood glucose level (6 h)” value is 85.25 ± 2.12 mg/dL.

`Cn1c(=O)c(=O)n(C)c2cc(S(=O)(=O)NNC(=O)c3ccccc3)ccc21` [Compound 9c, N′-Benzoyl-1,4-dimethyl-2,3-dioxo-1,2,3,4-tetrahydroquinoxaline-6-sulfonohydrazide]: in data set [1], the “Blood glucose level (1 h)” value was found to be 235.40 ± 3.85 mg/dL, the “Blood glucose level (2 h)” value turned out to be 120.11 ± 2.35 mg/dL, the “Blood glucose level (3 h)” value came to 96.68 ± 4.25 mg/dL and the “Blood glucose level (6 h)” value stood at 80.16 ± 5.01 mg/dL.

On to `Cn1c(=O)c(=O)n(C)c2cc(S(=O)(=O)NNC(=O)NCc3ccccc3)ccc21` [Compound 10b, N-Benzyl-2-((1,4-dimethyl-2,3-dioxo-1,2,3,4-tetrahydroquinoxalin-6-yl)sulfonyl)hydrazine-1-carboxamide], for which, in data set [1], the “Blood glucose level (1 h)” value stood at 228.71 ± 3.85 mg/dL, the “Blood glucose level (2 h)” value came to 120.09 ± 3.35 mg/dL, the “Blood glucose level (3 h)” value stood at 90.66 ± 5.35 mg/dL and the “Blood glucose level (6 h)” value was found to be 85.66 ± 4.10 mg/dL.

Consider `Cn1c(=O)c(=O)n(C)c2cc(S(=O)(=O)NNC(=O)NC(=O)c3ccccc3)ccc21` [Compound 10c, N-Benzoyl-2-((1,4-dimethyl-2,3-dioxo-1,2,3,4-tetrahydroquinoxalin-6-yl)sulfonyl)hydrazine-1-carboxamide], for which, in data set [1], the “Blood glucose level (1 h)” value is 225.65 ± 3.85 mg/dL, the “Blood glucose level (2 h)” value worked out at 155.33 ± 2.78 mg/dL, the “Blood glucose level (3 h)” value was 137.34 ± 9.48 mg/dL and the “Blood glucose level (6 h)” value was found to be 104.08 ± 3.35 mg/dL.

`Cn1c(=O)c(=O)n(C)c2cc(S(=O)(=O)NNC(=O)Nc3ccc(Cl)cc3)ccc21` [Compound 10d, N-(4-Chlorophenyl)-2-((1,4-dimethyl-2,3-dioxo-1,2,3,4-tetrahydroquinoxalin-6-yl)sulfonyl)hydrazine-1-carboxamide]: the “DPP-4 suppression activity (in words)” value at DPP-4 was “inactive; also recorded: completely lost the activity”.

On to `Cn1c(=O)c(=O)n(C)c2cc(S(=O)(=O)NNC(=S)NC3CCCCC3)ccc21` [Compound 10f, N-Cyclohexyl-2-((1,4-dimethyl-2,3-dioxo-1,2,3,4-tetrahydroquinoxalin-6-yl)sulfonyl)hydrazine-1-carbothioamide], for which, in data set [1], the “Blood glucose level (1 h)” value turned out to be 237.33 ± 3.85 mg/dL, the “Blood glucose level (2 h)” value was 127.33 ± 4.23 mg/dL, the “Blood glucose level (3 h)” value was 100.06 ± 6.29 mg/dL and the “Blood glucose level (6 h)” value turned out to be 89.66 ± 2.27 mg/dL.

For the compound `COc1ccc(NC(=S)NNS(=O)(=O)c2ccc3c(c2)n(C)c(=O)c(=O)n3C)cc1` [Compound 10h, 2-((1,4-Dimethyl-2,3-dioxo-1,2,3,4-tetrahydroquinoxalin-6-yl)sulfonyl)-N-(4-methoxyphenyl)hydrazine-1-carbothioamide], the “DPP-4 suppression activity (in words)” value on DPP-4 was “inactive; also recorded: completely lost the activity”.

For the compound `CC#CCn1c(N2CCC[C@@H](N)C2)nc2c1c(=O)n(Cc1nc(C)c3ccccc3n1)c(=O)n2C` [Linagliptin, reference compound], in data set [1], the “Blood glucose level (1 h)” value turned out to be 220.01 ± 3.85 mg/dL, the “Blood glucose level (2 h)” value was 120.89 ± 1.76 mg/dL, the “Blood glucose level (3 h)” value was found to be 85.11 ± 2.39 mg/dL and the “Blood glucose level (6 h)” value amounted to 85.00 ± 5.15 mg/dL.
